Results reported in BindingDB's records for doi:10.1021/jm980077m (New York University Medical Center, 1998).
Values joined by “and” are separate entries in the source; they are usually repeats but may differ in a detail not shown here. Identical values can stand only once.

Molecular target: T1, Alpha-1D adrenergic receptor (Homo sapiens, UniProt P25100)
T1 sequence (P25100 whole entry): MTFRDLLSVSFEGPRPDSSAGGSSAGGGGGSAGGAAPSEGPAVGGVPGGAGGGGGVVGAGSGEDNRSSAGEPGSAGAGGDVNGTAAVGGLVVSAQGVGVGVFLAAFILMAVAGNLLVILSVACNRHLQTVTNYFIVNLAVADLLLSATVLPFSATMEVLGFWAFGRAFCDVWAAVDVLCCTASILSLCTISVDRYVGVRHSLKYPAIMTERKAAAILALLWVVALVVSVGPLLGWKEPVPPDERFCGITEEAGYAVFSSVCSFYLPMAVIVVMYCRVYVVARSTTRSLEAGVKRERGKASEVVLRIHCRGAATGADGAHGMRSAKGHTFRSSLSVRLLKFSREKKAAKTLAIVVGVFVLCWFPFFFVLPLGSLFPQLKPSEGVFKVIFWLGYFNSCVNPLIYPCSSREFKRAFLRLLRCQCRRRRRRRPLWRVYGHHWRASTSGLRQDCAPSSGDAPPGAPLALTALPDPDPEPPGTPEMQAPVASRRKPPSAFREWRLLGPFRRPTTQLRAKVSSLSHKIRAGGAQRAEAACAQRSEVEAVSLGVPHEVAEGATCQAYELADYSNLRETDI
Assay: Binding affinity determined by displacement of [3H]prazosin from alpha-1D adrenergic receptor
Procedure, shortened: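 Radioligand displacement binding with [3H]prazosin at the alpha-1d adrenoceptor. Incubation ran 30 min, with 4 h used for one earlier reference compound. Results were expressed as pKi.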

**Q.** Which Ki does the source give for `CC1=NC(C)=C(C(=O)NCCCN2CCC(c3ccccc3)(c3ccccc3)CC2)C(c2ccc([N+](=O)[O-])cc2)C1C(N)=O` (stereo unspecified) [2,6-Dimethyl-4-(4-nitro-phenyl)-1,4-dihydro-pyridine-3,5-dicarboxylic acid 3-amide 5-{[3-(4,4-diphenyl-piperidin-1-yl)-propyl]-amide}] here?
**A.** 224 nM and 223 nM
